Assay results taken from paper PMC12410913 (Small (Weinheim an Der Bergstrasse, Germany), 2025).
Entries after “also recorded” stand apart in the source; their conditions may differ.

Assays:
E. coli ATCC 25 922 = experiment: Field-emission SEM of nanonet morphology; type: cell-based; conditions: 40 µM peptide (100 µM E-E13 ASYM), 2 h, MHB, 37 °C
In short: (§1)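 Mid‑log bacteria were diluted in MHB to OD600 0.07, then given test peptide and shaken at 120 rpm. They were pelleted at 6000 g for 6 min, PBS‑washed three times, and fixed overnight at 4 °C in 2.5% glutaraldehyde. Cells were adhered to poly‑L‑lysine coverslips, post‑fixed with 1% OsO4 for 30 min, ethanol‑dehydrated and gold‑coated. Imaging was at 15 000×, with ≥3 fields per sample. Coverage and extensiveness were scored high/moderate/low.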

S. aureus ATCC 29 737 = experiment: Field-emission SEM of nanonet morphology; type: cell-based; conditions: 40 µM peptide (100 µM E-E13 ASYM), 2 h, MHB, 37 °C
In short: as §1

BODIPY-Cadaverine = type: binding, E. coli O111:B4 (LPS), S. aureus (LTA); conditions: LPS/LTA-BC complexes in 1× PBS pH 7.4, 37 °C, 30 minutes
In short: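 LPS (E. coli O111:B4) or LTA (S. aureus) at 50 µg mL−1 was premixed with 5 µM BODIPY‑cadaverine in 1× PBS pH 7.4 for 30 min at room temperature in the dark. The premix was added 1:1 to two‑fold serial peptide dilutions in PBS, with polymyxin B as control, and shaken at 120 rpm. Fluorescence was read at ex 580/em 620 nm. Occupancy factor and % BC displaced came from sample fluorescence scaled between highest and lowest signals.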

[1] = K114 fluorescence fibrillation assay with LPS or LTA; type: physicochemical, E. coli O111:B4 (LPS), S. aureus (LTA); conditions: 20 µM peptide, 37 °C
In short: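 A 10 mM DMSO stock of K114 was diluted to 250 µM in water and mixed at once with test peptide plus LPS (E. coli O111:B4) or LTA (S. aureus), with shaking at 120 rpm. K114 fluorescence (ex 360/em 550 nm) was read at 0.5, 1 and 2 h. Results were given as % increase in signal, with a non‑fibrillating control peptide as baseline. Three repeats, mean ± SE.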

[2] = K114 fluorescence fibrillation assay in PBS alone; type: physicochemical; conditions: 20 µM peptide, 1× PBS pH 7.4, 37 °C, 30 minutes
In short: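 K114 was dissolved in DMSO at 10 mM and diluted to 250 µM in water. It was mixed at once with test peptide in 1× PBS pH 7.4 without LPS or LTA and shaken at 120 rpm. Fluorescence was read at ex 360/em 550 nm at 0.5, 1.0 and 2.0 h. Fibrillation was judged by signal above a non‑fibrillating control peptide.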

Sequence | Nanonet morphology (surface coverage, extensiveness) on E. coli (E. coli ATCC 25 922) | Nanonet morphology (surface coverage, extensiveness) on S. aureus (S. aureus ATCC 29 737) | Binding to bacterial PAMPs (BC displaced from LPS or LTA) (BODIPY-Cadaverine) | Fibrillation (K114 fluorescence signal) in response to LPS ([1]; 5 µg mL−1 LPS) | Fibrillation (K114 fluorescence signal) upon LTA binding ([1]; 5 µg mL−1 LTA) | Fibrillation (K114 fluorescence) in PBS alone [2]
EVRIKLTAKIEVR [E‐E13 ^ASYM] | minimal membrane contact and low surface coverage | minimal membrane contact and low surface coverage | significantly reduced binding to bacterial PAMPs |  |  | 
KFRFKLTAKFRFK [diF‐F13] | tighter interweaving of nanofibers on the surface of E. coli | formed nanonets similar to F‐F15 and BTT1‐3A |  |  |  | 
KFRVKLTAKVRFK [F‐F13] | loosely trap E. coli with moderate surface coverage | slightly increased surface coverage on S. aureus but with less extensive nanonets |  | lower fibrillation in response to LPS | higher in fibrillation upon LTA binding | 
KLKLKLTAKLKLK [btt1‐3A13] | less extensive nanonets with low surface coverage | random aggregated structures |  |  |  | 
LKFRFKLTAKFRFKL [diF‐F15] |  |  |  |  |  | spontaneously fibrillated in PBS; also recorded: significantly increased the K114 fluorescence signal, even in PBS alone
LKFRVKLTAKVRFKL [F‐F15] | extensive nanonets with moderate surface coverage | extensive nanonets with moderate surface coverage |  |  |  | 
